Screens from PubChem.
In the library only some 4.6% were active in any assay of this set; here they are far more common.
OX1R antag-1: antagonists of human orexin 1 receptor (OX1R); 330,000 compounds, 1.8% hits; inhibition, % at 6.6 µM; Orexin/Hypocretin receptor type 1 (Homo sapiens), O43613; AID 485270, 2010; OX1R-expressing cells, FRET antagonist read-out; in the data active = inhibition mostly above about 38%, no sharp cut-off; inactive = mostly below about 40%
Target sequence (O43613 whole entry, looked up): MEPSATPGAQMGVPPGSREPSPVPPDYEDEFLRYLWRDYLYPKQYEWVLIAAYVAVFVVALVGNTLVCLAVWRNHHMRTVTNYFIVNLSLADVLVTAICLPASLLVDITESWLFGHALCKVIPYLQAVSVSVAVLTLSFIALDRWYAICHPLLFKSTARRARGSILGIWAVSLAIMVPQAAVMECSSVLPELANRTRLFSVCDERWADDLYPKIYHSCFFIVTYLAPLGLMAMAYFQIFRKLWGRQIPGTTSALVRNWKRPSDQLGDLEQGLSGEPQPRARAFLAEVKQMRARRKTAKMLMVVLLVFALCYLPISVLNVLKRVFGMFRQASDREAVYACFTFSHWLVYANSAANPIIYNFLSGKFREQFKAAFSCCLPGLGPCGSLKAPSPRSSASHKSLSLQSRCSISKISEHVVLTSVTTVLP
TAAR1 antag: human TAAR1 antagonists, primary screen, Fluo-8 calcium fluorescence, CHO RD-HGA16 cells. Trace amine-associated receptor 1 (Homo sapiens), Q96RJ0. inhibition, % at 3 µM. antagonist. 360,000 compounds, 1.5% hits;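 active = inhibition above a per-plate cutoff, the mean inhibition of test compounds on that plate plus 3 SD, cut at about 49% in these data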
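Test system: hTAAR1-expressing CHO RD-HGA16 cells, Gα16-coupled; Probe or stimulus: EC80 β-phenethylamine stimulus; Compound dosing: single nominal final test compound concentration of 3 µM; Timing: 140 s kinetic read after compound, 140 s after agonist; Signal: Fluo-8 calcium-sensitive fluorescence; Measure: % inhibition of agonist calcium response; Controls: DMSO and EC80 PEA controls.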
GPR7 antagonist: GPR7 receptor antagonists, primary screen, cell-based, fluorescence, single concentration; 290,000 compounds, 1.1% hits; GPR7-expressing cells, fluorescence antagonist assay; Neuropeptides B/W receptor type 1 (Homo sapiens), P48145; inhibition, % at 4.4 µM; AID 1861, 2009; in the data active = inhibition above about 16%, passing the limit was not always enough;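 also: cells stimulated with the agonist NPW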
OX1R antag-2: OX1R (HCRTR1) antagonists, primary screen, fluorescence, CHO/OX1R cells, Fluo-8 calcium, orexin A; Orexin/Hypocretin receptor type 1 (Homo sapiens), O43613; Fluo-8 calcium fluorescence; inhibition, % at 5 µM; 330,000 compounds, 0.43% hits;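 active = inhibition above its plate's threshold, mean inhibition of all tested compounds on the plate plus 3 SD, cut at about 37% in these data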
TAAR1 agonist: human TAAR1 agonists, primary screen, Fluo-8 calcium fluorescence, CHO RD-HGA16 cells. vehicle wells 0%, saturating PEA agonist 100%. AID 624467, 2012. Trace amine-associated receptor 1 (Homo sapiens), Q96RJ0. 360,000 compounds, 0.99% hits. activation, % at 3 µM;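 active = activation above the mean activation of all test compounds in the run plus 3 SD, cut at about 38% in these data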
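Test system: RD-HGA16 (CHO) cells co-expressing Gα16 and hTAAR1 | Doses: Single dose, 3 µM | Schedule: 17-24 h seeding, 75 min 37 °C dye, 30 min RT | Evaluation: % activation from peak over basal fluorescence ratio, DMSO-to-PEA scaled | Technique: Kinetic Fluo-8 calcium fluorescence | Benchmarks: Low control DMSO, high control PEA (EC100)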
CHO parental Ca: ATP-evoked calcium signal inhibitors, parental CHO, primary screen, counter-screen for OX1R antagonist project, cell-based, fluorescence, Fluo-8 calcium dye | parental CHO-K1, ATP-induced calcium, Fluo-8 fluorescence | inhibition, % at 5.6 µM | 330,000 compounds, 0.63% hits | AID 463079, 2010;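 active = inhibition above that plate's mean sample inhibition plus 3 SD, cut at about 26% in these data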
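material = parental CHO cells | also added = ATP as calcium-mobilizing challenge | dosing = single point at 5.6 µM | detection = intracellular calcium via Fluo-8 no-wash fluorescent dye | read-out = % inhibition | benchmarks = low control ATP plus DMSO, high control DMSO only | repeats = one well per compound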
A number is an active result; i = inactive; nt = no result shown.

SMILES	OX1R antag-1	TAAR1 antag	GPR7 antagonist	OX1R antag-2	TAAR1 agonist	CHO parental Ca
C#CCOCCOCCOCCNc1nc(N2CCN(C(=O)CCCCCCCCCCNC(=O)Cn3cc(C[C@@H](C)O)nn3)CC2)nc(N2CCN(C(=O)CCCCCCCCCCNC(=O)[C@H](CO)n3cc(CCCSC)nn3)CC2)n1	i	49.1	nt	i	i	i
N#Cc1cc([N+](=O)[O-])ccc1NC(=O)CSc1n[nH]c(=O)[nH]c1=O	45	i	nt	i	i	i
Cc1ccccc1OCC(=O)N(Cc1nc(-c2ccccc2)no1)C(C)C	61.7	i	i	i	i	i
COc1cccc(CC(=O)NCC2CCN(C(=O)C(=O)c3cccs3)CC2)c1	nt	i	nt	nt	i	nt
CC(OC(=O)c1ccc2c(c1)S(=O)(=O)c1ccccc1C2=O)C(N)=O (configuration not stated)	71	i	i	i	i	i
COc1ccc(CCNC(=O)c2[nH]c(C)c(C(C)=O)c2C)cc1	i	i	i	i	i	i
COc1ccc(-c2cn[nH]c2-c2ccc(OCc3ccccc3)cc2O)cc1	i	i	i	i	i	54
O=[N+]([O-])c1ccc(Sc2nc3ccccc3o2)c([N+](=O)[O-])c1	37	i	i	i	i	i
CCc1cccc(NS(=O)(=O)c2c(C)nc3sc(CC)nn3c2=O)c1	i	i	21	i	i	i
O=C(c1ccco1)N1CCN(C(=O)N2CCCCC2)CC1	i	i	i	i	i	i
CSCCC(NC(=O)COc1ccccc1)C(=O)N(C)Cc1c(F)cccc1Cl (configuration not stated)	nt	52	nt	nt	i	nt
CCCCn1nnnc1C1(C)CCC(=O)N1CCOC (configuration not stated)	nt	i	nt	nt	i	nt
Nc1c(N2CCCC2)cc(Cl)c2nonc12	40	nt	i	i	nt	i
Cc1nc2nc(C)c(CCC(=O)NC(C)c3ccc4c(c3)OCCO4)c(C)n2n1 (configuration not stated)	i	i	i	i	i	i
NC(=O)c1ncn([C@@H]2O[C@H](C(=O)N3CCN(Cc4ccccn4)CC3)[C@@H](O)[C@H]2O)n1	nt	i	nt	nt	i	nt
CC(=O)Nc1ccc(NC(=O)C(C)OC(=O)CCCN2C(=O)c3cccc4cccc(c34)C2=O)cc1 (configuration not stated)	74.1	i	nt	i	i	i
COc1ccc(-c2csc3nc(C)nc(N4CCCCC4)c23)cc1OC	i	i	i	i	i	i
COc1cc(NC(=O)c2cc(-c3cc(F)ccc3OC(C)C)n[nH]2)cc(OC)c1OC	nt	i	nt	nt	i	nt
CCOC(=O)c1ccc(N2CCN(c3ccc(F)cc3)CC2)c(NC(=O)Nc2cccc(OC)c2)c1	i	58	i	i	i	i
C=CCn1c(O)c2ccc(C(=O)N=NC(=O)COc3ccccc3F)cc2c1O	57.6	i	nt	i	i	i
Cc1cc(Cl)ccc1OCC(=O)Nc1ccccc1NS(=O)(=O)c1cccs1	40.6	i	i	i	i	i
C[C@@H]1NS(=O)(=O)c2cccc(Cl)c2O[C@@H]1c1ccccc1	nt	i	nt	nt	i	nt
COc1ccc(NC(=O)CS(=O)CC(=O)NCC2OCCc3ccccc32)cc1 (configuration not stated)	i	i	i	i	i	i
COc1cccc(C(C)(O)c2nc(-c3cccs3)cs2)c1 (configuration not stated)	nt	i	nt	nt	i	nt
COc1cc(OC)cc(C(=O)NCC2CCN(C(=O)C(=O)c3cccs3)CC2)c1	nt	i	nt	nt	i	nt
SMILES	OX1R antag-1	TAAR1 antag	GPR7 antagonist	OX1R antag-2	TAAR1 agonist	CHO parental Ca
Cc1nc2ccccc2n1Cc1ccc(Cl)cc1	i	i	i	i	i	31
O=C(C1CCCCC1)N1CCc2[nH]c3ccc(F)cc3c2C1	i	i	i	i	i	i
C=CC[C@@H](CC(=O)N(CCO)Cc1ccccc1)C(=O)N[C@@H](COC(=O)[C@H](CC=C)CC(=O)OC(C)(C)C)Cc1c[nH]c2ccccc12	i	i	nt	i	i	i
CCOC(=O)[C@]12CCCC=C1N(Cc1ccc(Cl)cc1Cl)C(=O)[C@H](CC(=O)NCC1CCCCC1)C2	nt	i	nt	nt	i	nt
O=C(COc1ncnc2cc([N+](=O)[O-])ccc12)N(CCc1ccccc1)Cc1ccccc1	i	i	i	54	i	72
O=C(Nc1cccc([N+](=O)[O-])c1)Nc1ccc2c(c1)CCC2	61.6	i	i	i	i	43.2
CCCCC[C@H](O)/C=C/[C@H]1CCC(=O)[C@@H]1CCCCCCC(=O)N1CCCCC1CO (some centres not stated)	i	71.3	i	i	i	i
CC(C)c1ccccc1NC(=O)Nc1nnc([C@@H]2C[C@H](O)[C@@H](CO)O2)s1	nt	i	nt	nt	i	nt
CCOC(=O)c1c(C)[nH]c(C)c1C(=O)COC(=O)/C=C/c1ccccc1[N+](=O)[O-]	35	i	nt	i	i	i
O=C(CN1C(=O)NC2(CCc3ccccc32)C1=O)Nc1ccccc1OC(F)F (configuration not stated)	i	i	nt	i	i	i
CN(Cc1ccc(Cl)c(Cl)c1)C(C(=O)NCc1ccccc1)c1ccco1 (configuration not stated)	nt	i	nt	nt	i	nt
CCc1cnc(Nc2nc(C(N)c3ccccc3Cl)cs2)nc1 (configuration not stated)	nt	i	nt	nt	i	nt
CCOc1ccc(C(CC(=O)O)NC(=O)c2ccco2)cc1OC (configuration not stated)	i	i	i	i	i	i
O=C(Nc1cccc(C(F)(F)F)c1)NC1CCN(S(=O)(=O)c2ccc(F)cc2)CC1	i	i	i	i	i	33.6
COc1ccc(/C=C/C(=O)Oc2cccc(/C=N/NC(=O)c3cccc(F)c3)c2)cc1	i	i	18	i	i	i
Cc1cc(C)c(S(=O)(=O)c2ccccc2C)c(SCC(C)C)n1	i	i	i	i	i	56.9
O=c1c2c([N+](=O)[O-])cc([N+](=O)[O-])cc2nc2ccccn12	73.2	i	i	i	i	i
Cc1ccc(Nc2cc(C)nc(-c3ccccc3O)n2)cc1	i	i	i	i	i	i
COc1ccccc1N(CC(=O)NCCSCc1ccccc1)S(=O)(=O)c1ccc(C)cc1	i	i	i	i	i	i
OC(CN1CCN(c2ccccc2Cl)CC1)c1ccccc1 (configuration not stated)	i	i	i	i	i	i
Cc1ccccc1CN1CCNC1=O	i	i	i	i	i	i
O=C(Cc1ccccc1)Nc1ccccc1Sc1ccccc1	i	i	i	i	i	i
